NPY-Y2 PAM-ag: potentiators or agonists of human neuropeptide Y receptor Y2. cells expressing NPY-Y2, potentiator/agonist read-out. activation, % at 3.6 µM. P49146. 220,000 tested, 0.45% active. AID 1359; in the data active = activation above about 27%;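 note: cells stimulated with NPY near EC25 plus isoproterenol at EC100; 0% = vehicle plus submaximal agonist and 100% = vehicle plus saturating agonist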
NPY1 pot ag: human NPY-Y1 potentiation or agonism, primary screen. P25929. NPY-Y1 expressing cells, potentiator/agonist activation. activation, % at 3.6 µM. 220,000 tested, 0.37% active. AID 1304; in the data active = activation above about 33%, passing the limit was not always enough;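 note: cells stimulated with NPY at EC10 then isoproterenol at EC100; 0% = low agonist plus stimulus and 100% = saturating agonist plus stimulus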
Measles CPE: protection of cells from measles virus; Measles virus-infected cells, CPE protection, absorbance; protection (pct of control), % at 4 µM; 140,000 tested, 1.5% active; AID 841; in the data active = protection mostly above about 24%, no sharp cut-off; inactive = mostly below about 26%
NPY Y2 blocker: NPY-Y2 (human) receptor antagonism; P49146; 140,000 tested, 0.99% active; NPY-Y2 expressing cells, antagonist mode; inhibition, % at 2.7 µM; in the data active = inhibition above about 17%;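 note: 0% = vehicle with agonist challenge and 100% = reference antagonist with challenge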
Mdm2 ligase inh: inhibitors of human Mdm2 E3 ubiquitin ligase; cell-based MDM2 ubiquitination luciferase reporter, 2 h; 0 = plate control, 100 = twice control, blank-subtracted; AID 1230; Q00987; signal enhancement, % at 5 µM; 210,000 tested, 0.11% active;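 active = signal enhancement of 30% or more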;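 note: luminescence tracks abundance of the self-degrading MDM2-luciferase fusion protein; higher signal means inhibition of MDM2 E3 ligase activity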
Target sequence (Q00987 whole entry, looked up, the tested form may be a part): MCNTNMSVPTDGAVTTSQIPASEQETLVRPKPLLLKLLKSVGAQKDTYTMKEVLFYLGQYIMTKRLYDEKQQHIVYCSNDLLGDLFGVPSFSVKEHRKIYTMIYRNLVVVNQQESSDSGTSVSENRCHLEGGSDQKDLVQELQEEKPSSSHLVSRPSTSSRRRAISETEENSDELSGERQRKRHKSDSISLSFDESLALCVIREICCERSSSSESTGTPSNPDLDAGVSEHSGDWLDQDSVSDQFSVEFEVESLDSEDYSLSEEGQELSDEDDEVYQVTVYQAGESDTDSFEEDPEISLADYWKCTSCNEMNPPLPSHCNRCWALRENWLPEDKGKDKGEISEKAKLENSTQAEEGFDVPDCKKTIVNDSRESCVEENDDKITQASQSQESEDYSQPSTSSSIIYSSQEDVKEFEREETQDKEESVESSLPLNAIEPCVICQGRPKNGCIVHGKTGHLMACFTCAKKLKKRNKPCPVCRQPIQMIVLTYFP
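Assay system: stable mammalian line carrying autodegrading MDM2–luciferase fusion reporter; Input: 2000 cells in each well; Compound dosing: single-point 5 µM; Schedule: 2 h compound exposure at 37 °C; Signal: SteadyLite luciferase luminescence after 15 min room-temperature reagent incubation; Evaluation: % luminescence enhancement versus blank-corrected plate control mean; Benchmarks: plate controls and plate blanks.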
NPY-Y1 antag: antagonists of human neuropeptide Y receptor Y1; HEK293-CNG Y1 cells, membrane potential fluorescence; NPY at EC95, then isoproterenol; inhibition, % at 3.6 µM; 200,000 tested, 1% active;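 active = inhibition above the campaign mean inhibition of all tested compounds plus 3 SD, cut at about 20% in these data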;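 note: 0% = DMSO wells given NPY plus isoproterenol and 100% = isoproterenol alone without NPY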
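Material: HEK293 cells co-expressing NPY Y1 receptor and cyclic-nucleotide gated channel. Timing: compound incubation 1 h at room temperature, readout 45 min post-stimulation. Signal: fluorescence, membrane potential probe.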
* = called active by the depositor; . = no result shown. Most compounds without a hit are left out; they make up all but 2.8% or so of the library.

SMILES	NPY-Y2 PAM-ag	NPY1 pot ag	Measles CPE	NPY Y2 blocker	Mdm2 ligase inh	NPY-Y1 antag
CC1=C(C)/C(=N\OS(=O)(=O)c2ccc(C)cc2)C=CC1=O	11.9	26.1	1.2	10.7	19.7	-2.1
COc1cc(CC(=O)Nc2ccc(S(=O)(=O)N(C)C)cc2)cc(OC)c1OC	-13.0	6.4	14.1	-0.7	-13.3	4.2
O=C(NC1CCCC1)C(c1ccccc1)N(Cc1ccco1)C(=O)Cc1cccs1 (stereo unspecified)	-22.6	-32.5	3.8	39.4*	-19.2	76.5*
CCOC(=O)c1ccc(N2C(=O)c3n[nH]c(C)c3C2c2cccnc2)cc1 (stereo unspecified)	14.7	4.0	14.4	2.9	-10.5	-5.7
CC(C(=O)Nc1cccnc1)C1Sc2ccccc2NC1=O (stereo unspecified)	3.7	-2.8	.	.	-2.0	-0.6
O=C(COc1ccc2oc(-c3ccco3)cc(=O)c2c1)N1CCCCC1	-1.1	-1.3	.	.	-13.6	-9.5
COC(=O)[C@@H]1C2CCC(C(=O)Nc3ccccc3)(CC2)[C@@H]1C(=O)OC	-5.2	11.7	47.8*	1.8	-15.5	-6.9
O=c1cc(C23CC4CC(CC(C4)C2)C3)[nH][nH]1	-9.5	-35.2	8.6	1.7	-17.2	-2.1
CCCN1CNC(=S)N(c2cc(C)ccc2C)C1	-3.9	7.4	34.1*	0.7	.	6.2
COc1ccc(C(=O)CSc2ncn[nH]2)cc1OC	-5.5	-1.9	47.9*	2.4	-6.0	5.3
COc1ccc(NC(=O)O/N=C/c2ccncc2)cc1	20.9	12.7	.	.	7.9	-2.8
CC(C)C(=O)NCCc1c[nH]c2ccccc12	-4.2	-9.6	6.0	3.5	-6.7	1.2
COc1ccc(C)cc1S(=O)(=O)N(CC(=O)Nc1cccc([N+](=O)[O-])c1)c1ccc(C)c(C)c1	2.8	-2.9	49.5*	-1.4	-8.6	5.0
CC1(C)NC(=O)N(CC(O)COc2ccccc2C(=O)N2CCCCC2)C1=O (stereo unspecified)	4.2	4.1	44.3*	2.9	-22.2	4.7
COc1ccc(CC(=O)Nc2nnc(C(C)(C)C)s2)cc1OC	-3.8	13.0	.	.	-4.5	-0.5
CCOc1ccc(C(=O)NCC(C)CN(C)C)cc1OCC (stereo unspecified)	15.2	-10.0	30.6*	1.1	7.5	1.1
N#CCSc1nc2c(sc(=S)n2Cc2ccco2)c(=O)n1-c1ccc(F)cc1	-22.4	-43.8	5.2	20.0*	3.5	23.9*
CCN(c1ccc(NC(=O)COC(=O)c2cccs2)cc1)C(C)C	9.0	25.0	4.5	0.5	-16.0	5.5
COc1ccc(C2C(C(=O)Nc3cc(OC)c(OC)c(OC)c3)c3ccccc3C(=O)N2C)cc1 (stereo unspecified)	31.2*	37.1*	.	.	-0.8	-0.6
FC(F)(F)c1ccc(Nc2nnnc3ccccc23)cc1	9.2	12.8	.	.	-9.3	6.4
COc1ccc(C(=O)Nc2nc3c(s2)CCCC3)cc1S(=O)(=O)N1CCCc2ccccc21	-4.8	-3.1	35.6*	4.6	-3.5	-1.0
COc1ccc(Cn2c(SCc3cc(C)ccc3C)nc3cc(OC)c(OC)cc3c2=N)cc1	12.6	-34.3	2.9	55.0*	1.1	47.1*
C=CCNC(=S)N1CCN(Cc2ccccc2)CC1	2.0	0.4	.	.	-19.5	1.5
O=c1cc(-c2ccc(Cl)c(Cl)c2)[nH][nH]1	7.2	-43.8	35.6	4.5	-7.3	5.5
CC(=O)Nc1ccccc1N(C)S(=O)(=O)c1ccc(C)cc1	4.2	0.2	5.8	0.4	-9.4	0.3
SMILES	NPY-Y2 PAM-ag	NPY1 pot ag	Measles CPE	NPY Y2 blocker	Mdm2 ligase inh	NPY-Y1 antag
COC(=O)CSc1nnc(-c2ccc(NS(=O)(=O)c3ccccc3)cc2)o1	90.9*	39.5*	8.1	-2.5	-12.3	-17.5
O=C(Cc1cccs1)Nc1cc(SCCO)cc([N+](=O)[O-])c1	-8.0	-17.5	102.2*	1.6	-11.8	-2.3
CC(C)(CN1CCN(C(c2ccccc2)c2ccccc2)CC1)NS(=O)(=O)c1ccccc1	-51.5	-10.4	.	.	-10.0	.
C[C@H](NC(=O)c1ccccc1Cl)C(=O)OC(C(=O)Nc1cc(C(F)(F)F)ccc1Cl)c1ccccc1 (stereo partly specified)	-12.4	3.0	58.0*	2.8	0.0	6.2
Cn1c(C(=O)NCc2ccccn2)cc2c(=O)n(C)c3ccccc3c21	42.2*	37.0*	5.7	-7.0	-14.1	-11.8
N#Cc1cc2c(nc1SCc1ccc(Cl)nc1)CCCCC2	-20.1	-30.0	.	.	.	.
Cc1ccc(S(=O)(=O)N2CCC(C(=O)NNC(=O)c3ccc(F)cc3)CC2)cc1	-8.9	12.4	.	.	-11.1	-5.4
Cc1cc(N2CCN(C(=O)c3ccco3)CC2)n2ncnc2n1	1.4	-4.2	3.0	-0.9	-7.8	1.8
CC1=C/C(=N\OS(=O)(=O)c2ccccc2)C(C)=CC1=O	57.0*	54.3*	11.6	2.0	-23.4	-8.3
COc1ccc(C(=O)NCCCN2CCOCC2)cc1OC	-8.6	-10.1	65.8*	0.7	-32.6	0.9
C=CC[n+]1c(-c2ccc(C)cc2)csc1Nc1c(C)n(C)n(-c2ccccc2)c1=O	0.9	9.4	.	.	-10.9	-0.5
CCOC(=O)c1c(C)[nH]c(C(=O)C(C)OC(=O)c2cccc(OCc3c(C)noc3C)c2)c1C (stereo unspecified)	-8.0	-13.0	76.5*	1.3	0.6	11.3
COC(=O)c1ccc(C(NC(=O)OCc2ccccc2)/C(F)=C/[C@@H](C)C(=O)NCc2ccc(OC)c(OC)c2)cc1 (stereo partly specified)	-2.9	-19.1	4.8	1.8	.	-1.2
CCOc1cccc2sc(N(CCCN(C)C)C(=O)c3ccc(S(=O)(=O)N(C)c4ccccc4)cc3)nc12	-17.8	-34.2	.	.	-3.7	21.0*
Cc1ccc(C(C(=O)NC2CCCCC2)N(Cc2ccco2)C(=O)C2COc3ccccc3O2)o1 (stereo unspecified)	3.6	4.7	12.1	20.2*	-13.7	28.1*
COc1ccccc1NC(=O)/C=C/c1ccc2c(c1)OCO2	-25.5	-9.4	.	.	-16.7	15.4
CCCn1c(SCC(=O)N2c3ccccc3Sc3ccccc32)nc2ccccc21	-11.6	-8.9	33.2*	4.9	.	-5.3
CCOc1cc(N2CCOCC2)c(OCC)cc1NC(=O)CN1C(=O)NC2(CCc3ccccc32)C1=O (stereo unspecified)	3.3	5.3	6.9	5.6	-7.3	-1.5
CCNC(=S)N/N=C/c1cn(Cc2ccc(F)cc2)c2ccccc12	0.1	-10.9	29.2*	10.8	-12.5	6.7
O=C1Nc2cc(Cl)c(Cl)cc2N(O)N1c1ccc(Cl)c(Cl)c1	-13.1	1.2	7.8	7.9	-4.4	1.5
CCCN(CCC)CCOc1cc(C)ccc1C(C)C	-5.5	-15.9	15.0	27.1*	9.6	28.2*
COc1ccnc(Oc2ccc(F)cc2)c1C(=O)N/C=N/OCc1ccc(Cl)cc1Cl	1.3	-5.3	29.3*	5.0	-3.7	1.0

Compound activity deposited in PubChem by several laboratories.
